OX1R antag-1 = antagonists of human orexin 1 receptor (OX1R); inhibition, % at 6.6 µM; AID 485270; 1.8% of 330,000 active; OX1R-expressing cells, FRET antagonist read-out; O43613; in the data active means inhibition mostly above about 38%, no sharp cut-off; inactive means mostly below about 40%;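 further: 0% = agonist challenge alone and 100% = reference antagonist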
TAAR1 antag = human TAAR1 antagonism; Q96RJ0; CHO RD-HGA16 TAAR1, Fluo-8 calcium fluorescence, antagonist; inhibition, % at 3 µM; 1.5% of 360,000 active; AID 624466;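 active means inhibition above a per-plate cutoff, the mean inhibition of test compounds on that plate plus 3 SD, cut at about 49% in these data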;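 further: 0% = DMSO plus EC80 beta-PEA response and 100% = DMSO alone without agonist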
Target sequence (Q96RJ0 whole entry, looked up): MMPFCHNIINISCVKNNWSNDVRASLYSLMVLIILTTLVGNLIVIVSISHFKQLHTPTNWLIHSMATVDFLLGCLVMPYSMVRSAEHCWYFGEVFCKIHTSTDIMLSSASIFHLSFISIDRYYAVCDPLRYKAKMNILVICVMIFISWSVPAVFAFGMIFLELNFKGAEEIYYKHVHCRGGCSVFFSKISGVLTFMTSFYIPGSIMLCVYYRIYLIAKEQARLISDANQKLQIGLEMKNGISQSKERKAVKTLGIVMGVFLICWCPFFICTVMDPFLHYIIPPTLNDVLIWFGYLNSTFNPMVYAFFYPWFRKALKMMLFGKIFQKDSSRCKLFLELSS
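System: RD-HGA16 CHO cells with stable hTAAR1 and Gα16 | Probe or stimulus: EC80 β-phenethylamine stimulus | Dosing: 3 µM, single point | Times: Dye loading 75 min at 37 °C, then 30 min room temperature | Measured by: Fluo-8 calcium-sensitive fluorescence | Read-out basis: % inhibition of agonist calcium response | Replicates: n of 1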
TAAR1 agonist = agonists of human TAAR1; Q96RJ0; CHO RD-HGA16 TAAR1, Fluo-8 calcium fluorescence; vehicle wells 0%, saturating PEA agonist 100%; activation, % at 3 µM; 0.99% of 360,000 active; AID 624467;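 active means activation above the mean activation of all test compounds in the run plus 3 SD, cut at about 38% in these data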
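System: CHO-derived RD-HGA16 cells with stable Gα16 and human TAAR1. Times: 17-24 h plating, Fluo-8 75 min 37 °C, 30 min RT. Measured by: calcium-sensitive Fluo-8 signal, excitation 470-495, emission 515-575 nm. Read-out basis: % activation relative to PEA EC100 response. Control set: DMSO and PEA EC100. Repeats: no replicates (n 1).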
GalR3 antag = human GalR3 antagonism; HEK293 GalR3-CNG cAMP membrane potential fluorescence; galR3 body fused to GalR1 C-terminus; inhibition, % at 3 µM; 0.44% of 360,000 active; AID 651719;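 active means inhibition above the screen-wide average plus 3 SD, cut at about 13% in these data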;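 further: forskolin and galanin both at EC90 stimulate the cells; cAMP rise reported by CNG channel membrane potential dye signal; 0% = forskolin plus galanin with DMSO and 100% = forskolin alone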
Target sequence (O60755 1-299 limits assumed): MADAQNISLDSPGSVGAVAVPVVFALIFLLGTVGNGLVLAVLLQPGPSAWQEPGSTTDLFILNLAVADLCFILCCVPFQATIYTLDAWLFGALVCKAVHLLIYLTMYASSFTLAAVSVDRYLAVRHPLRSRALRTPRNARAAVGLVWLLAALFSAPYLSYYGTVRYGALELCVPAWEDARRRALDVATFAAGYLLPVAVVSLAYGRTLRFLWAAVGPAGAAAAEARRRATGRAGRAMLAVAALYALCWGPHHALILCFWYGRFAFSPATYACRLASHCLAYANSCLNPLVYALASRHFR
OX1R antag-2 = blocks the human orexin 1 receptor. CHO/OX1R cells, Fluo-8 calcium fluorescence, orexin A. AID 434989. inhibition, % at 5 µM. 0.43% of 330,000 active. O43613;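 active means inhibition above its plate's threshold, mean inhibition of all tested compounds on the plate plus 3 SD, cut at about 37% in these data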;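 further: 0% = orexin A challenge wells and 100% = SB-334867-A antagonist wells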
CHO parental Ca = signal in parental CHO cells, OX1R antagonist counter-screen | parental CHO-K1, ATP-induced calcium, Fluo-8 fluorescence | inhibition, % at 5.6 µM | 0.63% of 330,000 active | AID 463079;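 active means inhibition above that plate's mean sample inhibition plus 3 SD, cut at about 26% in these data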;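 further: 0% = ATP-challenged DMSO wells and 100% = DMSO wells without ATP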
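Material – parental CHO cells · Reagent – ATP stimulus · Compound – single nominal dose of 5.6 µM per compound · Detection – Fluo-8 fluorescence · Read-out basis – percent inhibition of calcium signal · Controls – ATP-challenged DMSO wells low, unchallenged DMSO wells high · Repeats – no replicates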
* = called active by the depositor; · = no result shown. This is a sample that favours compounds with a hit; in the whole collection about 4.2% have one here.

SMILES	OX1R antag-1	TAAR1 antag	TAAR1 agonist	GalR3 antag	OX1R antag-2	CHO parental Ca
Cc1cccc(CCNS(=O)(=O)c2ccc3c(c2)n(C)c(=O)c(=O)n3C)c1	5	-13	39*	5	-17	-18
O=C(NNC(=S)NC(=O)c1ccc(F)cc1)c1ccncc1	2	-7	6	-6	-9	-5
COCCN(C(=O)COC(=O)c1ccccc1NCc1ccco1)c1c(N)n(Cc2ccccc2)c(=O)[nH]c1=O	42*	-5	0	0	-8	-21
O=C(c1cc(-c2ccncc2)nc2ccc(Br)cc12)N1CCN(Cc2ccc3c(c2)OCO3)CC1	10	62*	15	-3	-22	-14
CC(=O)Nc1ccc(NC(=O)C(C)Sc2n[nH]c(=O)n2Cc2ccccc2)cc1 (configuration not stated)	2	-12	5	-11	-6	3
O=C(COC(=O)c1ccc(OC(F)F)cc1)NCC1CCCO1 (configuration not stated)	·	-13	0	-7	·	·
Cc1cc(C)n2nc(-c3sccc3-n3c(C)ccc3C)cc2n1	76*	-6	4	-2	33	-16
COc1cccc(/C=N/Nc2nnc(C)n2N)c1OCc1ccccc1Cl	67*	-22	1	-2	-1	2
CCCOc1ccc(C(=O)NC(=S)N2CCN(c3cc4c(cc3F)c(=O)c(C(=O)O)cn4CC)CC2)cc1	-1	-16	3	-10	2	-11
O=C(Nc1ccc(-c2csc(Nc3ccccc3)n2)cc1)c1cccc(C(F)(F)F)c1	15	52*	5	-2	-29	-5
Cc1cc(C)cc(N(CC(=O)NC2CCCC2)C(=O)CCC(=O)Nc2nc(C)cs2)c1	23	-7	43*	-4	-11	-19
Cc1ccc(Nc2ncnc3nc[nH]c23)cc1Cl	28	-18	-1	-1	11	5
O=C(Nc1ccc(Cl)cc1)N1CCN(C(=O)C2CCCO2)CC1 (configuration not stated)	13	2	0	1	-10	4
CC(=O)c1sc(N/N=C/c2cccc(O)c2)nc1C	30	-2	20	2	-21	-9
COc1cccc(CNC(=O)Cc2csc(NC(=O)Nc3ccccc3OC)n2)c1	42*	50*	11	-4	-20	-14
CC(C)c1cc(C(=O)Nc2cc(Br)ccc2O)no1	23	12	3	-7	16	30*
Cc1ccc(-c2csc(N3CCC(C(N)=O)CC3)n2)cc1	6	9	9	-4	-10	-11
COc1ccc2sc(N(CCCN(C)C)C(=O)c3ccc(S(=O)(=O)N4CCc5ccccc5C4)cc3)nc2c1	15	10	40*	-4	-20	-15
O=C(COc1ccccc1F)c1ccc(O)cc1O	13	7	1	-3	-3	6
O=C1C=C(Nc2ccccc2O)c2ccccc2C1=O	58*	-7	2	-10	-3	-9
Cc1ccc(NS(=O)(=O)c2ccc(C(=O)N3CCCCCCC3)cc2)cc1	21	18	54*	1	-7	-1
O=C(O)CCCCCNC(=O)Cn1nnc2ccccc2c1=O	6	-7	1	-6	3	-1
COc1ccc(CCN2Cc3c(cccc3[N+](=O)[O-])C2=O)cc1OC	38*	1	1	-10	-27	-2
CCN1CCN(C(=O)c2cc3c(=O)n(C)c4ccccc4c3n2C)CC1	15	10	1	0	-15	-9
Nc1nnc(Sc2ncccc2[N+](=O)[O-])s1	39*	-29	7	-3	-14	-10
SMILES	OX1R antag-1	TAAR1 antag	TAAR1 agonist	GalR3 antag	OX1R antag-2	CHO parental Ca
CCN(CC(=O)NCc1cccs1)S(=O)(=O)c1cc(NC(C)=O)ccc1OC	-7	-16	4	3	-13	-7
O=C(N/N=C/c1ccc([N+](=O)[O-])cc1)c1cc(C2CC2)[nH]n1	68*	-33	3	5	-11	-2
O=[N+]([O-])c1ccc(NCCCc2ccccc2)cc1	·	52*	-1	-5	·	·
Clc1ccc2c(c1)-c1nnc(Br)n1-c1ccccc1S2	60*	9	8	-8	20	2
CC1(Cc2ccccc2Cl)C(=O)Nc2cc(-c3ccccc3Cl)ccc21 (configuration not stated)	·	51*	2	-1	·	·
COc1cccc(/C=N/NC(=O)c2cc3c(OC)cccc3[nH]2)c1OC	67*	55*	9	-2	-5	-18
CCN(C[C@H]1N[C@@](Cc2ccccc2)(C(=O)OC)[C@H]2C(=O)N(Cc3ccccc3)C(=O)[C@@H]12)C(=O)Nc1ccc(C(F)(F)F)cc1	37*	2	7	-3	29	10
COC(=O)c1cccc(N2CCCC2=O)c1	8	-39	2	2	-5	-3
S=c1nc(Cc2ccc(Cl)cc2)[nH]c2ccccc12	7	31	26	13*	-26	-22
CC(=O)c1ccc(-c2ccc(C(=O)NCC(c3ccc(F)cc3)N3CCOCC3)o2)cc1 (configuration not stated)	28	16	9	-5	-30	-14
COc1cccc(/C=N\NC(=O)C2C(=O)NCC2c2ccccc2)c1O (configuration not stated)	23	-10	3	-2	7	-13
COc1ccc(-c2c(C#N)c(N)nc3c2CCC3)cc1	44	23	7	-7	-24	7
COc1ccc(-c2nc3scc(-c4ccccc4)n3n2)cc1	67*	8	13	-4	1	-23
Cn1c2c(c(=O)n(C)c1=O)C(CC(=O)Nc1ccc(F)cc1)C(=O)N2 (configuration not stated)	16	16	11	-5	-16	-5
O=c1[nH]ncc2c3ccccc3n(Cc3ccc(F)cc3)c12	21	-9	12	-4	-9	-13
O=C(CNC(=O)c1cccc(F)c1)N/N=C/c1ccc([N+](=O)[O-])s1	50*	-31	3	-8	-8	-5
O=C(Nc1nnc(-c2ccncc2)o1)c1cccc(N2C(=O)CCC2=O)c1	4	-24	3	-5	-10	-9
Cc1cccc(NC(=S)NC(=O)/C=C/c2ccco2)c1	11	-8	10	-2	-16	-16
COc1ccc(OC)c2[nH]c(=O)c(CCNC(=O)c3cc4ccccc4o3)cc12	13	25	3	3	-51	-22
COc1cc(OC)cc(C(=O)NCc2cc(C)nc3ccccc23)c1	63*	11	9	-5	13	-24
COc1cc(/C=N/NC(=O)c2cccc(C(=O)N/N=C/c3ccc(O)c(OC)c3)n2)ccc1O	·	-7	-1	-5	·	·
